ChEMBL document CHEMBL1806414, “Synthesis and anticonvulsant activity of 7-phenyl-6,7-dihydro-[1,2,4]triazolo[1,5-a]pyrimidin-5(4H)-ones and their derivatives” (Eur J Med Chem, 2011)
Activity calls are given as the source filed them. No cut-off for these calls is given here.

Columns and labels:
Mus musculus [1] = species: Mus musculus; test: Protective index, ratio of TD50 for neurotoxicity in Kunming mouse to ED50 for inhibition of MES-induced seizures in Kunming mouse; type: functional
[2] = Neurotoxicity in ip dosed Kunming mouse by rotarod test; type: toxicity, organism-based; details: in vivo
Procedure, shortened: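 Phase-II rotarod test in KunMing mice trained on a 3.2 cm rod at 10 rpm, DMSO vehicle. Groups of 10 mice got graded i.p. doses until at least three points fell within 10–90% minimal neurotoxicity, giving the median toxic dose.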

Mus musculus [3] = test: Anticonvulsant activity against maximal electric shock-induced seizures in ip dosed Kunming mouse assessed as median effective dose; type: functional
Procedure, shortened: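 Phase-II MES test in KunMing mice (18–22 g), DMSO vehicle, corneal electrode stimulus 0.2 s. Groups of 10 mice got a range of i.p. doses until at least three points fell within 10–90% seizure protection, giving the median effective dose. Endpoint is abolition of tonic hind-leg extension.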

Mus musculus [4] = test: Neurotoxicity in Kunming mouse at 300 mg/kg, ip after 4 hrs; type: toxicity, organism-based; design: dose 300 mg/kg, route intraperitoneal; details: in vivo
Procedure, shortened: (§1)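 Rotarod neurotoxicity in KunMing mice (18–22 g) trained on a 3.2 cm diameter rod at 10 rpm. Compounds in DMSO were given i.p. at 30, 100 and 300 mg/kg, three mice per dose, and tested at 0.5 h and 4 h after dosing.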

Mus musculus [5] = test: Neurotoxicity in Kunming mouse at 100 mg/kg, ip after 4 hrs; type: toxicity, organism-based; design: dose 100 mg/kg, route intraperitoneal; details: in vivo; procedure, shortened: as §1
Mus musculus [6] = test: Neurotoxicity in Kunming mouse at 300 mg/kg, ip after 0.5 hrs; type: toxicity, organism-based; design: dose 300 mg/kg, route intraperitoneal; details: in vivo; procedure, shortened: as §1
Mus musculus [7] = test: Neurotoxicity in Kunming mouse at 100 mg/kg, ip after 0.5 hrs; type: toxicity, organism-based; design: dose 100 mg/kg, route intraperitoneal; details: in vivo; procedure, shortened: as §1
Mus musculus [8] = test: Anticonvulsant activity in Kunming mouse assessed as protection against maximal electric shock-induced seizures at 300 mg/kg, ip measured after 4 hrs; type: functional, organism-based; design: dose 300 mg/kg
Procedure, shortened: (§2)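 KunMing mice (18–22 g), compounds dissolved in DMSO, given i.p. at 30, 100 and 300 mg/kg, three mice per dose. Current applied through corneal electrodes for 0.2 s at 0.5 h and 4 h after dosing. Protection is abolition of tonic hind-leg extension, scored as protected/tested.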

Mus musculus [9] = test: Anticonvulsant activity in Kunming mouse assessed as protection against maximal electric shock-induced seizures at 100 mg/kg, ip measured after 4 hrs; type: functional, organism-based; design: dose 100 mg/kg; procedure, shortened: as §2
Mus musculus [10] = test: Anticonvulsant activity in Kunming mouse assessed as protection against maximal electric shock-induced seizures at 30 mg/kg, ip measured after 4 hrs; type: functional, organism-based; design: dose 30 mg/kg; procedure, shortened: as §2
Mus musculus [11] = test: Anticonvulsant activity in Kunming mouse assessed as protection against maximal electric shock-induced seizures at 300 mg/kg, ip measured after 0.5 hrs; type: functional, organism-based; design: dose 300 mg/kg; procedure, shortened: as §2
Mus musculus [12] = test: Anticonvulsant activity in Kunming mouse assessed as protection against maximal electric shock-induced seizures at 100 mg/kg, ip measured after 0.5 hrs; type: functional, organism-based; design: dose 100 mg/kg; procedure, shortened: as §2
Mus musculus [13] = test: Anticonvulsant activity in Kunming mouse assessed as protection against maximal electric shock-induced seizures at 30 mg/kg, ip measured after 0.5 hrs; type: functional, organism-based; design: dose 30 mg/kg; procedure, shortened: as §2

SMILES | Ratio TD50/ED50 (Mus musculus [1]) | TD50 [2] | ED50 (Mus musculus [3]) | Activity (Mus musculus [4]) | Activity (Mus musculus [5]) | Activity (Mus musculus [6]) | Activity (Mus musculus [7]) | Activity (Mus musculus [8]) | Activity (Mus musculus [9]) | Activity (Mus musculus [10]) | Activity (Mus musculus [11]) | Activity (Mus musculus [12]) | Activity (Mus musculus [13])
O=C1CC(c2ccccc2)n2ccnc2N1 (stereo not drawn) | 6.7 | 458 mg/kg | 68.2 mg/kg | Non-toxic | Non-toxic | Non-toxic | Non-toxic | inactive | inactive | inactive | Active | Active | inactive
O=C1CC(c2cccc(C(F)(F)F)c2)n2ncnc2N1 (stereo not drawn) | 2.9 | 158 mg/kg | 54.8 mg/kg | Non-toxic | Non-toxic | Toxic | – | inactive | inactive | inactive | Active | Active | inactive
O=C1CC(c2cccc(Br)c2)n2ncnc2N1 (stereo not drawn) | 7 | 592 mg/kg | 84.9 mg/kg | Non-toxic | Non-toxic | Non-toxic | Non-toxic | inactive | inactive | inactive | Active | Active | inactive
